SMILES strings stand for the structures. In brackets after ≈: the same amount, converted by molar mass.

The source of these data is ChEMBL document CHEMBL1123375, “Carbocyclic puromycin: synthesis and inhibition of protein biosynthesis” (1986).

Assay [1] concerns Escherichia coli. Kind of assay: (§1) Kinetic constant was evaluated by using peptidyl transferase assay against Escherichia coli ribosome system. The class given is functional. In outline: (§2)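 Ac-[14C]-L-Phe-tRNA (21 pmol) prebound 8 min at 28°C to washed E. coli ribosomes (2.78 A260 units) with poly(U), 1.50 mM GTP, FWR, 20 mM Mg(OAc)2, 130 mM Tris-HCl pH 7.5, 130 mM NH4Cl. Reaction started with puromycin compound in water, run for timed intervals, then stopped with NaOH. Ethyl acetate-extracted product counted, blank-corrected. Km and Vmax by Wilkinson analysis, triplicates.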

A short description of assay [2]: Compound was evaluated for the cytotoxicity by using P-388 in vitro assay against P-388 mouse lymphoid leukemia cells in 4 mL of Fischer's medium with 10% horse serum. The class given is functional. The settings on record: P388, read-out: ED50 (the source's name). The procedure, abridged: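 Twofold dilution series in duplicate tubes, each seeded with 4×10^5 cells, incubated 72 h at 37°C, stoppered and held at a 30° angle without agitation, rotated twice daily. Growth read by hemocytometer count, inoculum subtracted. Percent inhibition calculated against controls, ED50 derived from this.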

Assay [3] has as its system Escherichia coli. Description: Substrate efficiency was evaluated by using peptidyl transferase assay against Escherichia coli ribosome system. The class given is functional. In outline:
as §2

The subject of assay [4] is Escherichia coli. Kind of assay: Ratio of kinetic parameter Vmax to that of Km in Escherichia coli ribosome system. On the set-up: unit not given here. The procedure, abridged:
as §2

The subject of assay [5] is Escherichia coli. The description is as §1. In outline:
as §2

For assay [6], the species on record is Rattus norvegicus. Kind of assay: Substrate efficiency was evaluated by using peptidyl transferase assay against Rat liver ribosome system. The class given is functional. In outline: (§3)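 Ac-[3H]-L-Phe-tRNA (22 pmol) prebound 60 min at 37°C to rat liver ribosomes (4.0 A260 units) with poly(U), 1.6 mM GTP, FWR, 15 mM Mg(OAc)2, 100 mM Tris-HCl pH 7.5, 100 mM NH4Cl. Mixture added to puromycin compound, 37°C for varying times. Product extracted into ethyl acetate and counted. Km and Vmax by Wilkinson analysis.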

The species named for assay [7] is Rattus norvegicus. Kind of assay: (§4) Kinetic constant was evaluated by using peptidyl transferase assay against Rat liver ribosome system. In outline:
as §3

The species named for assay [8] is Rattus norvegicus. Description: Ratio of kinetic parameter Vmax to that of Km in Rat liver ribosome. On the set-up: unit not given here. The procedure, abridged: as §3
Assay [9] is filed under the species Rattus norvegicus. The assay is described as §4. It counts as functional. The procedure, abridged: as §3
The species named for assay [10] is Rattus norvegicus. Description: Substrate efficiency of the compound was evaluated by using peptidyl transferase assay against Rat liver ribosome system. The class given is functional. In outline: as §3
For assay [11], the species on record is Rattus norvegicus. Description: Substrate efficiency was evaluated by using peptidyl transferase assay against Rat liver ribosome system. The class given is functional. In outline: as §3

By Km is commonly meant the concentration of substrate that gives half-maximal velocity. As for `COc1ccc(CC(N)C(=O)N[C@@H]2[C@@H](CO)C[C@@H](n3cnc4c(N(C)C)ncnc43)[C@@H]2O)cc1` (stereo partly specified), the Km was found to be 187 µM in the assay on Escherichia coli [1] and 300 µM in the assay listed under Rattus norvegicus [7]. The EC50 in assay [2] was 0.3 µg/mL (≈ 0.639 µM). Moreover, the Efficiency in the assay on Escherichia coli [3] stood at 45%; in the assay filed under Rattus norvegicus [6], 22%. Moreover, the Ratio with Escherichia coli [4] stood at 4540; in the assay filed under Rattus norvegicus [8], 12400. Moreover, the Vmax was 850 c.p.m with Escherichia coli [5] and 3720 c.p.m in the assay filed under Rattus norvegicus [7].
In the case of `COc1ccc(C[C@H](N)C(=O)N[C@H]2[C@@H](O)[C@H](n3cnc4c(N(C)C)ncnc43)O[C@@H]2CO)cc1` [PUROMYCIN], the Michaelis constant (Km) in the assay with Escherichia coli [1] is 186 µM; in the assay filed under Rattus norvegicus [9], 255 µM. Moreover, the EC50 in assay [2] was found to be 0.3 µg/mL (≈ 0.636 µM). Moreover, the Efficiency in the assay on Escherichia coli [3] and in the assay listed under Rattus norvegicus [6] was 100% in each case. The Ratio stood at 10200 with Escherichia coli [4] and 55700 in the assay listed under Rattus norvegicus [8]. For the same compound, the Vmax in the assay on Escherichia coli [5] amounted to 1890 c.p.m; in the assay filed under Rattus norvegicus [7], 14200 c.p.m.
For the compound `COc1ccc(CC(N)C(=O)N[C@H]2[C@@H](O)[C@H](n3cnc4c(N(C)C)ncnc43)O[C@@H]2C)cc1` (stereo partly specified), the Km in the assay with Escherichia coli [1] is 230 µM; in the assay filed under Rattus norvegicus [7], 610 µM. Further, the EC50 in [2] was 0.3 µg/mL (≈ 0.659 µM). For the same compound, the Efficiency came to 81% with Escherichia coli [3] and 42% in the assay listed under Rattus norvegicus [10]. Also, the Ratio with Escherichia coli [4] stood at 8220; in the assay listed under Rattus norvegicus [8] it was 23300. Further, the values for the Vmax with Escherichia coli [5] and in the assay listed under Rattus norvegicus [7] were 1890 c.p.m and 14200 c.p.m, respectively.
`COc1ccc(CC(N)C(=O)N[C@@H]2CC[C@@H](n3cnc4c(N(C)C)ncnc43)[C@@H]2O)cc1` (stereo partly specified): in assay [2], the EC50 was determined as 0.8 µg/mL (≈ 1.82 µM). The figures for the Efficiency with Escherichia coli [3] and in the assay listed under Rattus norvegicus [11] were 34% and 5.7%, respectively. The results for the Ratio in the assay on Escherichia coli [4] and in the assay listed under Rattus norvegicus [8] were 3420 and 3160, respectively. For the same compound, the values for the Km in the assay with Escherichia coli [5] and in the assay filed under Rattus norvegicus [7] were 188 µM and 276 µM, respectively. Also, the Vmax came to 644 c.p.m with Escherichia coli [5] and 871 c.p.m in the assay filed under Rattus norvegicus [7].
